Screening data as filed in PubChem BioAssay.
ABHD5-PLIN5 inh – ABHD5-PLIN5 protein interaction inhibition; hit rate 0.78% among 360,000; Split G. princeps luciferase complementation, luminescence, 4 h; inhibition, % at 4 µM;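 active = inhibition above the mean inhibition across every tested compound plus 3 SD, cut at about 22% in these data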
Arr AP2 block – blocks beta-arrestin peptide binding to AP2 adaptin; FITC-arrestin peptide / GST-AP2 beads, flow cytometry; AP2 beta2 appendage carries R879A mutation; inhibition, % at 10 µM; hit rate 0.31% among 340,000;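 active = inhibition above a set limit, near 3 SD of compounds lacking own fluorescence, cut at about 54% in these data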
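System: GST-AP2 R879A glutathione beads. Medium: PBS with 0.05% Tween 20 and 0.1% BSA. Also added: FITC-arrestin peptide, 50 nM. Incubation: 12 min plus 1 h, RT. Measured by: high-throughput flow cytometry of beads, ex 488, em 535 nm. Evaluation: percent drop in bead-associated FITC signal.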
MBD2 DNA inh – MBD2-methylated oligo binding inhibition. inhibition, % at 4.4 µM. TR-FRET, MBD2 binding to methylated oligonucleotide. hit rate 0.31% among 370,000. AID 686964; in the data active = inhibition above about 13%
Rin1-Abl PPI inh – inhibitors of human Rin1-Abl protein interaction. P00519+Q13671. TR-FRET Rin1/Abl binding, biochemical. inhibition, % at 7.35 µM. hit rate 0.4% among 360,000; in the data active = inhibition above about 5%, passing the limit was not always enough
Beta2AR agonist – activates human beta-2 adrenergic receptor causing internalization | Am2.2-beta2AR cells, FAP receptor internalization, flow cytometry | P07550 | response, % (no concentration beside the values) | hit rate 0.43% among 340,000;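 active = response above a set limit, near 3 SD of response in nonfluorescent compounds, cut at about 42% in these data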
UHRF1 binding – blocks human UHRF1 binding to methylated DNA | inhibition, % at 4.4 µM | UHRF1 binding to methylated oligo, TR-FRET | Q96T88 | hit rate 0.75% among 370,000; in the data active = inhibition above about 21%;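 note: UHRF1 SRA domain binding a hemimethylated CpG hairpin DNA probe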
Beta2AR ag CP1 – activates human beta-2 adrenergic receptor; shares compounds with Beta2AR agonist; hit rate 25% among 1,100; Am2.2-beta2AR cells, FAP surface receptor, flow cytometry; stronger effect = lower value; percent response (surface receptor), % at 10 µM;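 active = surface receptor percent response at or below 58%, roughly 3 SD from nonfluorescent compounds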
FAP fluor counter – fluorescence artifact in beta-2AR agonist FAP counterscreen | shares compounds with Beta2AR agonist | Am2.2 cells, FAP fluorogen flow cytometry; stronger effect = lower value | calls only at 10 µM | 1,100 tested, under 10 active;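 active = percent response below a set limit in fluorescence channel 1 and below 50% in channel 8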
Numbers stand for hits; . = inactive; / = not tested or not shown. Sampled rows, rich in hits. Any-hit rate of the full collection: about 2.5%.

SMILES	ABHD5-PLIN5 inh	Arr AP2 block	MBD2 DNA inh	Rin1-Abl PPI inh	Beta2AR agonist	UHRF1 binding	Beta2AR ag CP1	FAP fluor counter
CCOC(=O)[C@@]12CCCC=C1N(CCc1ccc(Cl)cc1)C(=O)[C@H]2CC(=O)NCc1cccc(C(F)(F)F)c1	/	/	.	/	/	.	/	/
CCCCCCCCCCOC(=O)Cn1c(COc2ccc(OC)cc2)[n+](C)c2ccccc21	.	.	/	.	.	/	.	.
O=S(=O)(Nc1cccc(-c2cn3cccnc3n2)c1)c1ccc(-c2ccccc2)cc1	.	.	.	.	110	.	12	.
Cc1ccc(-c2nc(NC(=O)c3cc(C(C)(C)C)nn3C)sc2C)cc1Cl	.	.	.	.	.	.	.	.
CCOCCCNC(=O)Cn1cc2c(n1)-c1c(oc(C(=O)N3CCCC3)c1C)CC2	.	/	.	.	/	.	/	/
COc1ccc(NC(=O)/C=C/c2ccc(Br)o2)cn1	.	.	.	.	.	.	/	/
COc1ccc(NC(=O)NC2CCN(S(=O)(=O)c3ccc(F)cc3)CC2)cc1OC	/	/	.	/	/	.	/	/
CC(Sc1nc(-c2ccccc2)cc(C(F)(F)F)n1)C(=O)N1CCCCC1 (centres undefined)	.	.	/	.	99	/	11	.
Cc1ccc(C(=O)O)cc1-c1ccc(C=C2C(=O)c3ccccc3C2=O)o1	.	.	.	.	.	.	/	/
CC(=O)Nc1cc(S(=O)(=O)Nc2ccccc2)c(C)cc1C	.	.	.	.	47	.	.	.
CC(C)=CCC(C)(C)C1OCCN1C(=O)c1ccccc1 (centres undefined)	.	.	.	.	62	.	22	.
Cc1ccc(C(=O)N2CCN(c3ccc(NC(=O)c4ccc(Br)o4)cc3)CC2)cc1	.	.	.	.	.	.	.	.
NC(=O)CC(NC(=O)c1cccc(Br)c1)c1ccc(N2CCN(c3ccccn3)CC2)c([N+](=O)[O-])c1 (centres undefined)	.	.	.	.	97	.	14	.
CC(C)CN1CN2Cc3ccccc3C2CS1(=O)=O (centres undefined)	/	/	.	/	/	.	/	/
COC(=O)c1ccc(-c2ccc3c(c2)[C@]2(CCC[C@@H](O)[C@@H]2NC(=O)CCc2ccccc2)C(=O)N3Cc2ccccc2)cc1	/	/	.	/	/	.	/	/
CC1CCN(C(C(=O)Nc2ccc3c(c2)OCO3)c2ccccc2)CC1 (centres undefined)	.	.	.	.	.	.	.	.
CCC(=O)N1c2ccccc2NC2=C(C(=O)CC(c3ccco3)C2)C1c1ccco1 (centres undefined)	.	.	.	.	.	.	/	/
COc1ccc(OC)c(S(=O)(=O)N2CCCCC2C(=O)N2CCN(c3ccc(F)cc3)CC2)c1 (centres undefined)	/	/	.	/	/	.	/	/
O=[N+]([O-])c1ccc2nc(CCCc3nc4ccc([N+](=O)[O-])cc4[nH]3)[nH]c2c1	.	.	.	.	54	.	.	.
NC(=O)CC(NC(=O)c1ccc(Br)cc1)c1ccc(N2CCN(c3ccccn3)CC2)c([N+](=O)[O-])c1 (centres undefined)	.	.	.	.	98	.	14	.
COc1cc2c(cc1NC(=O)CCC(=O)O)oc1ccccc12	.	.	.	.	.	.	/	/
CN(C)C(=O)N1CCC(C(=O)NCc2ccc(F)cc2Cl)CC1	.	.	.	.	.	.	/	/
Cc1ccc(Cn2cc(CN(C3CC3)S(=O)(=O)c3ccccc3Br)nn2)cc1	/	/	.	/	/	.	/	/
COc1ccccc1-c1cc(C(F)(F)F)nc(S(=O)(=O)CCCC(=O)N2CCOCC2)n1	.	.	.	.	47	.	.	.
CCOc1ccc(CNC(=O)C2CCN(c3nnc(C)c4c(C)n(-c5ccc(C)cc5)nc34)CC2)cc1	.	.	.	.	55	.	.	.
SMILES	ABHD5-PLIN5 inh	Arr AP2 block	MBD2 DNA inh	Rin1-Abl PPI inh	Beta2AR agonist	UHRF1 binding	Beta2AR ag CP1	FAP fluor counter
COc1ccc(N(C(=O)c2cccc([N+](=O)[O-])c2)S(=O)(=O)c2ccc3c(c2)n(C)c(=O)n3C)cc1	.	.	.	.	54	.	.	.
Cc1cc(-c2nn(-c3ccccc3F)cc2CN2CCC(O)CC2)c(C)s1	.	.	.	.	.	.	/	/
CN(C)S(=O)(=O)c1cccc(NC(=O)c2ccc(N3CCOCC3)c([N+](=O)[O-])c2)c1	.	.	.	.	45	.	53	.
O=C(O)C(O)Cc1c[nH]c2ccccc12 (centres undefined)	.	.	.	.	.	.	/	/
COc1cc2nc(NCC3CCCO3)n3nc(-c4cccnc4)nc3c2cc1OC (centres undefined)	.	.	.	.	.	.	/	/
CC1=C/C(=N\NC(=S)NCc2ccccc2)CC1	.	.	.	.	.	.	.	.
CCCc1nc2oc3c(NCC(C)O)ncnc3c2c2c1CCCC2 (centres undefined)	.	.	.	.	.	.	.	.
CC(C)(C)c1ccc(C(=O)Nc2cc(Cl)c(Cl)cc2C(=O)O)cc1	/	/	.	/	/	.	/	/
CCOC(=O)C1C[C@@H](O)C=CC1=O (some centres undefined)	/	/	.	/	/	.	/	/
CC(C)[C@@H]1CC[C@@H](C)C[C@H]1OC(=O)C[n+]1cc(-c2ccc(Cl)cc2)n2c1CCCCC2	.	.	.	.	.	.	/	/
COc1cc(-c2c(C(=O)c3ccccc3)[nH]c(N)c2C(N)=O)ccc1O	/	/	.	/	/	.	/	/
c1ccc2cc3[nH]c(CNc4nc(N5CCOCC5)nc5c4ncn5-c4ccsc4)nc3cc2c1	/	/	.	/	/	.	/	/
CC(C)C[C@H]1COc2cc(Br)ccc2S(=O)(=O)N1Cc1cn(Cc2ccco2)nn1	/	/	.	/	/	.	/	/
COc1ccc(C2=Nn3c(nnc3-c3ccc(OC)cc3)SC2)cc1	.	.	.	.	.	.	/	/
COc1cc(C(c2c(O)nc(SC)[nH]c2=O)c2c(O)nc(SC)[nH]c2=O)cc(OC)c1OC	.	.	.	.	.	.	/	/
COc1ccc(-c2cc(C(F)(F)F)nc(S(=O)(=O)CCC(=O)N3CCOCC3)n2)cc1	.	.	.	.	.	.	.	.
O=C1C=C(NC2CCCC2)CC(c2ccccc2)C1 (centres undefined)	.	.	.	.	.	.	.	.
CC(C)CNC(=O)OCc1cn(Cc2ccccc2C(F)(F)F)nn1	/	/	.	/	/	.	/	/
COc1cc2c(cc1OC)C(c1ccc(-c3cc(Cl)ccc3Cl)o1)=NCC2	.	.	/	.	.	/	.	.
